# The list is not random: actives were taken first. Their share in the collection is about 1.1%.
# PMI act hi M6P: increases human PMI activity with near-saturating mannose 6-phosphate | coupled PMI enzyme assay, resazurin fluorescence, 20 min; stronger effect = higher value; 1 = untreated enzyme, 0 = substrate-free blank | activation factor at 20 µM | 190,000 compounds, 0.34% hits;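 active means activation factor of 2 or more at 20 µM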
#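 Test system: human phosphomannose isomerase with PGI, G6PDH, diaphorase coupling enzymes / Doses: 20 µM compound, 1% DMSO / Times: enzyme reaction with compound 20 min at room temperature / Measured by: Diaphorase-driven resazurin-to-resorufin fluorescence, excitation 544, emission 590 nm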
# Rad51 HR inh: blocks human Rad51 in homologous recombination; hRad51 DNA strand exchange, fluorescence dequenching; inhibition, % at 10 µM; 200,000 compounds, 0.085% hits;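 active means inhibition above 40% at the single screening dose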;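 further: 0% = DMSO control wells and 100% = blanks with heterologous ssDNA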
# Target sequence (Q06609 whole entry, looked up): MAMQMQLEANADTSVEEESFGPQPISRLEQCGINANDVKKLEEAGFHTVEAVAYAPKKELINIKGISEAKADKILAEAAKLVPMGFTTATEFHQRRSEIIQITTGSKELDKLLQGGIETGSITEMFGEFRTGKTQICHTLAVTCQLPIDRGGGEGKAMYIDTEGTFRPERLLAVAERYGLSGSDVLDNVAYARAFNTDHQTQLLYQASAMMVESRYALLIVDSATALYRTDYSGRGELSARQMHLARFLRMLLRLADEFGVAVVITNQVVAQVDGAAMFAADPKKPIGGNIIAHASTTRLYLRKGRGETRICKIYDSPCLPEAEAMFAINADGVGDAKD
#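 Read-out basis: percent inhibition relative to plate controls and blanks / Assay system: human Rad51 nucleoprotein filaments preassembled on unlabelled ssDNA / Timing: filaments 15 min 37 °C, then compound 30 min / Control set: per-plate controls and blanks / Technique: fluorescence dequenching at 485/520 nm / Compound: 10 µM final, single point / Also added: Fluorescein- and BHQ1-tagged 47-mer duplex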
# HMGR II inh: blocks class II HMG-CoA reductase of Enterococcus faecalis | purified E. faecalis HMGR, NADPH absorbance 340 nm kinetic | inhibition, % at 10 µM | 190,000 compounds, 0.41% hits | AID 1066;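 active means inhibition above a set limit, the median over all tested compounds plus 3 SD, cut at about 9.5% in these data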;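 further: enzyme runs in reverse so mevalonate oxidation gives rising NADPH absorbance; 0% = complete reaction with DMSO and 100% = background rate lacking mevalonate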
# PMI act: increases human mannose-6-phosphate isomerase activity. AID 1214. 190,000 compounds, 0.005% hits. P34949. purified human PMI, coupled resazurin fluorescence, 20 min; stronger effect = higher value; 1 = vehicle control, 0 substrate-free wells. activation factor at 20 µM;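 active means activation factor of 2 or more at 20 µM, relative to plate controls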
# m-calpain inh: calpain II (pig) inhibition | inhibition, % at 16 µM | 220,000 compounds, 0.37% hits | purified calpain II, fluorogenic peptide substrate, 30 min;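 active means inhibition above about 50%, limit read from the data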
# The depositor's hits bear a star; / = no result given.
SMILES,PMI act hi M6P,Rad51 HR inh,HMGR II inh,PMI act,m-calpain inh
CN(C)NC(=O)C(NC(=O)c1ccccc1)C12CC3CC(CC(C3)C1)C2 (stereo not given),1.3,17,-4,1.3,2
CCOCCCNCc1ccc(OCc2ccccc2C)c(OC)c1,1.1,-1,-1,1,-4
Cc1ccc(S(=O)(=O)N(C)CCCC(=O)NC(C)(C)CO)cc1,1,/,-1,0.9,-8
CS/C(N)=N/N=C/c1ccc([N+](=O)[O-])cc1,2.5*,4,-7,1.6,-5
CC1CCN(S(=O)(=O)c2ccc(NC(=O)CCN3C(=O)c4ccccc4C3=O)cc2)CC1,1,-5,-7,1,43
CC(C)Cn1c(N)c(C(=O)COC(=O)c2ccc(Cl)cc2)c(=O)n(C)c1=O,0.9,4,-1,0.9,81*
O=C(CSc1ncccc1C(=O)O)c1cccc(C(F)(F)F)c1,2.2*,-20,0,1.7,-39
c1ccc(N/N=C(\Cc2nc3ccccc3[nH]2)c2ccccc2)cc1,2.9*,-1,-9,1.8,-3
COc1ccc(CNC(=O)C2CCCN2S(=O)(=O)c2ccc(Cl)cc2)cc1 (stereo not given),0.9,8,18*,1,0
Cn1c(N)c(C(=O)COC(=O)c2ncc(Cl)c(Cl)c2Cl)c(=O)n(C)c1=O,1.1,19,-5,1.1,62*
COc1n[nH]c(C(=O)NCc2ccccc2)c1[N+](=O)[O-],1,3,12*,1,-9
C=CCn1c(C)cc(C2=NNC(=NCc3ccccc3)SC2)c1C,1.1,-2,-5,1.2,-57
O=C(O)c1cc(N/N=C/c2ccncc2)ccc1Cl,/,2,/,/,11
Cc1ccc(NC(=O)CN2C(=O)/C(=C3\SC(=S)N(C4CCS(=O)(=O)C4)C3=O)c3ccccc32)cc1 (stereo not given),1,-10,0,1,67*
Cc1cccc(C)c1NC(=O)COC(=O)c1ccc([N+](=O)[O-])o1,0.8,8,-1,0.9,-56
COc1ccc(CNC(=O)COC(=O)c2ccccc2C(=O)c2ccccc2)cc1,1,7,-4,1,17
COc1cccc(-c2csc(N3CCN(C(=O)Nc4ccc(Cl)cc4)CC3)n2)c1,1,24,9.9*,1,10
O=C1CC(c2ccccc2)Cc2nc(N3CCc4ccccc4C3)ncc21 (stereo not given),1,-3,-3,1,54*
Cc1cccc(-c2nnn(Cc3nnc(NC(=O)c4ccccc4)s3)n2)c1,1,88*,6,1,-18
COc1cccc2c1C(=O)c1c(O)c3c(c(O)c1C2=O)C[C@@](O)(C(=O)CO)C[C@@H]3O[C@H]1C[C@H](N)[C@@H](O)[C@H](C)O1,/,74*,/,/,/
COc1cc(CN2C(=O)C(NC(=O)c3ccco3)(C(F)(F)F)C3=C2CC(C)(C)CC3=O)cc(OC)c1 (stereo not given),1,-1,0,0.9,-23
O=C(C/C=N/OCc1ccc(F)cc1Cl)c1cnc(-c2ccccc2)s1,1,6,11*,1.1,-15
Nc1n[nH]c(N)c1N=Nc1ccc(F)cc1,1,0,2,1.1,51*
Cc1cc(F)ccc1NC(=O)C1CCCO1 (stereo not given),1,2,4,1.1,-3
O=c1c2nnn(-c3ccc(Br)cc3)c2ncn1Cc1ccccn1,1,5,2,1.1,9
SMILES,PMI act hi M6P,Rad51 HR inh,HMGR II inh,PMI act,m-calpain inh
N#CCCN/N=C(\Cc1nc2ccccc2[nH]1)c1ccccc1,1,5,-4,1,-51
CC(C)Cc1nc(S(=O)(=O)c2ccc(Cl)cc2)c(N2CCOCC2)o1,1.2,5,-1,1.1,-13
COc1ccc(S(=O)(=O)NC(C)C(=O)Nc2ccccc2C(F)(F)F)cc1 (stereo not given),1.2,94*,0,1.1,31
COc1ccc(COC(=O)NC2CCN(S(=O)(=O)c3ccc(OC)cc3)CC2)cc1,0.9,-8,-4,0.8,11
CC/C(=N/Nc1cccc(C)c1)c1cnnc(SC)n1,2.3*,/,0,1.6,10
C/C(=N\Nc1cc(C(F)(F)F)ccc1Cl)c1ccccc1O,0.9,19,-7,0.9,9
COC(=O)c1ccc(OC(=O)C23CCC(C)(C(=O)O2)C3(C)C)cc1 (stereo not given),0.9,9,-7,0.9,3
CS(=O)(=O)c1ccc(C(=O)NC2CCCc3ccccc32)cc1 (stereo not given),1.2,1,-2,1.2,-11
CCOC(=O)/C(=C/c1ccccc1)NC(=O)c1ccco1,1,4,-4,0.9,43
CCC(=O)N1CCN(c2ccc(NC(=O)COc3ccccc3[N+](=O)[O-])cc2)CC1,1,3,-7,1,-5
COCC1CCN(Cc2cn[nH]c2-c2cc(OC)c(OC)c(OC)c2)CC1,1,18,11*,1,-9
COc1cc(NS(=O)(=O)c2ccc(NC(=S)NC(=O)c3sc4ccccc4c3Cl)cc2)ncn1,1,4,0,0.8,57*
Cc1cc(C)n2nc(SCc3nnc(SCc4ccccc4Cl)s3)nc2n1,0.9,-4,-4,0.9,50*
N#CCCN/N=C(/Cc1nc2ccccc2[nH]1)c1ccc(Cl)cc1,1,0,9.9*,0.9,-169
CCc1cc2c(=O)c(-c3nc(C)cs3)coc2cc1OC(C)C(=O)NCCO (stereo not given),1,4,1,1.1,55*
O=C(NNc1cccc(Cl)c1)c1cccnc1Cl,2*,-1,-1,1.7,-4
CCN1CCN(CCC(=O)Nc2ccc3c(c2)OCO3)CC1,1.1,13,16*,1.3,-9
C=C(C)COc1ccc(-c2n[nH]c(C)c2-c2ccc(OC)c(OC)c2)c(O)c1,/,13,/,/,36
Cc1cc(O)c(C=O)c2c1C(=O)Oc1c(CO)c(O)c3c(c1O2)C(O)OC3=O (stereo not given),0.6,66*,-5,0.7,25
CCOC(=O)c1c(NC(=O)Cn2cnc([N+](=O)[O-])n2)sc(C)c1C,1,-23,-4,1,14
CCc1nnc(NS(=O)(=O)c2ccc(NC(=S)NC(=O)c3ccc(Br)cc3)cc2)s1,0.8,-4,-9,0.7,70*
COCCNC(=O)C(c1ccncc1)N(Cc1ccccc1)C(=O)Cn1nnc2ccccc21 (stereo not given),1,13,-3,1.1,2
CCOC(=O)c1cc2c(=O)n3ccccc3nc2n(CCCOC)c1=NC(=O)c1cccnc1,2*,/,-5,1.7,-94
CCOC(=O)N1CCN(C(=O)Cn2c(=O)sc3ccccc32)CC1,1,-1,-5,1,4
CCOc1cc(C(N)=O)cc(Br)c1OCc1ccccc1,1.1,-2,-4,1,23
CN(C)CCNc1c2c(nc3nnnn13)CCCC2,1,-3,5,1,-16
COC(=O)c1cccc(NC(=O)c2cccc(OC)c2)c1,0.9,-1,-4,0.9,53*
Cc1cc(C(=O)N[C@H](c2ccccc2)[C@@]2(C)C[C@@H]2[C@@H](C)C(=O)Nc2ccc3ccccc3c2)no1,0.9,3,25*,0.9,-27
COc1ccc(Cc2noc(CN3CCN(Cc4csc(C)n4)CC3)n2)cc1OC,1,-7,-4,1,-6
